According to paper PMC9933477 (ACS Omega, 2023):
Converted amounts (≈) assume the structure as drawn.

Key:
TNBS-induced colitis = test: Mouse model of TNBS-induced colitis; format: in vivo; settings: 10, 20 or 30 mg/kg/day by gavage
Procedure, shortened: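 C57 male mice given TNBS to induce colitis, then vehicle or test compound at 10, 20 or 30 mg/kg/day by gavage, day 0 to day 4. Read-outs: body-weight change, CDAI, colon length, colon weight/length ratio, H&E of colon sections. Colon mRNA by RT-PCR normalised to Gapdh, Tbp and Actb. Mean ± SEM of 5–10 mice/group; p<0.05 vs TNBS or untreated.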

RORγt = target: T1, RORγt (Homo sapiens, UniProt P51449); test: Cofactor peptide recruitment assay; format: biochemical
T1 sequence (P51449 251-518): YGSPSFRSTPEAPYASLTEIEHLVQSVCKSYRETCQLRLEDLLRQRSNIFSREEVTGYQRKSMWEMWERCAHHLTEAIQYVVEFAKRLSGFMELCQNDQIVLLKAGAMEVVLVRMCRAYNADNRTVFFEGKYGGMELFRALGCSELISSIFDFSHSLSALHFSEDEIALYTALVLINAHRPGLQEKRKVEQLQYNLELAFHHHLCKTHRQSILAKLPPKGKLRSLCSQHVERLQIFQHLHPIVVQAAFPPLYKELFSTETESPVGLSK
Procedure, shortened: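 Cell-free AlphaScreen measuring test compound interference with RORγt binding to SRC-1 coactivator peptide. […] Vehicle (DMSO) wells are set as 100% control and wells lacking protein as 0% control.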

[1] = Metabolic stability in human liver microsomes; format: in vitro ADME; settings: pH 7.4
GPBAR1 = target: T2, GPBAR1 (Homo sapiens, UniProt Q8TDU6); test: Luciferase reporter assay; format: cell-based
T2 sequence (Q8TDU6 1-330): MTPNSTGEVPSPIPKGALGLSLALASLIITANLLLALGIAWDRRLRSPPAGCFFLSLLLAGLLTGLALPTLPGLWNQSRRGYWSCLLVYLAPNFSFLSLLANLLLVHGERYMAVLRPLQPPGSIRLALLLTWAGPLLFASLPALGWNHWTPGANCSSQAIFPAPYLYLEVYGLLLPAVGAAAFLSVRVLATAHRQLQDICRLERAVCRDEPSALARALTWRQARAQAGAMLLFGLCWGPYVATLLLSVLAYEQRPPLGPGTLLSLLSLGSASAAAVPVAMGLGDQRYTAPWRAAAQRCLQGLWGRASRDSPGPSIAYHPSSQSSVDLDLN
Procedure, shortened: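 HEK-293T cells transfected with GPBAR1 carry a cAMP-responsive element (CRE) luciferase reporter. Single-point efficacy at 10 μM is scored against TLCA (10 μM) as 100%, as the mean of two experiments ± SD. EC50 comes from concentration-dependent CREB activation in the same transfected cells.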

U937 cells = U937 cells activated with LPS plus TNFα, RT-PCR of proinflammatory genes; format: cell-based, human; settings: 1 μM, 24 h, compared to cells exposed only to LPS plus TNFα
[2] = Aqueous solubility measurement; format: physicochemical; settings: PBS pH 7.4, pH 7.4, aqueous buffer, kinetic from dmso stock

| Structure (SMILES) | IC50 (RORγt) | EC50 (GPBAR1) | solubility at 24 h [2] | other results |
| --- | --- | --- | --- | --- |
| C[C@H](CCCOc1cccc(CO)c1)[C@H]1CC[C@H]2[C@@H]3CC=C4C[C@@H](O)CC[C@]4(C)[C@H]3CC[C@]12C [Compound 7] | 107 nM | 5900 nM | – | Damage to the colon (macroscopic analysis and H&E histology) (TNBS-induced colitis; day 0 to day 4): decreased the damage to the colon; Severity of colitis (percentage of body weight, CDAI) (TNBS-induced colitis; day 0 to day 4): relieved by 7 in a dose-dependent manner; Colon expression of IL-10 (TNBS-induced colitis; RT-PCR of colon): strong increase; Colon expression of Rorc, IL-17A, and F (TNBS-induced colitis; RT-PCR of colon): decreased the expression; microsomal CLint at 1 µM [1]: 7 µL/min/mg |
| C[C@H](CCCOc1ccc(C(=O)O)cc1)[C@H]1CC[C@H]2[C@@H]3CC=C4C[C@@H](O)CC[C@]4(C)[C@H]3CC[C@]12C [Compound 3] | 1190 nM | 220 nM | – | Reduction in the expression of all measured genes (IL-1β, TNFα, IL-6, CD11c) (U937 cells): 30–50% |
| C[C@H](CCCOc1ccc(C#N)cc1)[C@H]1CC[C@H]2[C@@H]3CC[C@@H]4C[C@H](O)CC[C@]4(C)[C@H]3CC[C@]12C [Compound 17] | – | – | 15 µM (≈ 6.96 µg/mL) | – |
| C[C@H](CCCOc1ccc(C#N)cc1)[C@H]1CC[C@H]2[C@@H]3CC=C4C[C@@H](O)CC[C@]4(C)[C@H]3CC[C@]12C [Compound 5] | – | – | 10 µM (≈ 4.62 µg/mL) | – |
